Active and inactive are the calls of the source. The rule behind the calls is not given here.
How the values were obtained:
Homo sapiens = organism: Homo sapiens; assay: Selectivity index, ratio of IC50 for BuChE in human serum to IC50 for AChE in human erythrocytes measured by DTNB reagent based Ellman's method; format: cell-based
[1] = target: Acetylcholinesterase (Homo sapiens) (UniProt P22303); assay: Inhibition of AChE in human erythrocytes assessed as inhibition of AChE-induced amyloid beta (1 to 42) aggregation by measuring reduced particle size at 10 uM measured after 48 hrs by Dynamic light scattering analysis; format: cell-based; details: Erythrocyte
Sequence of Acetylcholinesterase (Homo sapiens) (P22303 whole entry): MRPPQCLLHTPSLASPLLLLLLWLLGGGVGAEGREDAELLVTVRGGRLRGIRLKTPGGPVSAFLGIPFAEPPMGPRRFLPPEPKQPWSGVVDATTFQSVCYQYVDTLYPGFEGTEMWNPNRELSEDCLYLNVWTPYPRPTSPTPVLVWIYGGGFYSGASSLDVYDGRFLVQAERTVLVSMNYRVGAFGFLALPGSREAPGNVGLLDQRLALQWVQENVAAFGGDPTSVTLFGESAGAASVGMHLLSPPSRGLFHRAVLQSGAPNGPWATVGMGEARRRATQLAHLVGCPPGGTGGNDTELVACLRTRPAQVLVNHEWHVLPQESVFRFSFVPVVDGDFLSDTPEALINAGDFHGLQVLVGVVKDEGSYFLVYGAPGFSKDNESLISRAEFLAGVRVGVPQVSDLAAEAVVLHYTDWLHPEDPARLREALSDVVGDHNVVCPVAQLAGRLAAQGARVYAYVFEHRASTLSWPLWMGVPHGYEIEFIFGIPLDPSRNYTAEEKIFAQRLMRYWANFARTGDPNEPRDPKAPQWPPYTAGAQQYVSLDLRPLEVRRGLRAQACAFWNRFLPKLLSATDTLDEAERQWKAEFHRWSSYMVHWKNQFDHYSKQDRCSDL
Procedure, shortened: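 Aβ1-42 with AChE (10 unit/mL) incubated with compound at 10 μM in PBS pH 7.4, in the dark for 48 h at 37 °C. Particle size distribution then measured by dynamic light scattering.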

[2] = target: Acetylcholinesterase (Homo sapiens) (UniProt P22303); assay: Inhibition of AChE in human erythrocytes assessed as inhibition of AChE-induced amyloid beta(1 to 42) aggregation at Abeta42:compound concentration ratio of 10:20 measured after 48 hrs by thioflavin-T assay; format: cell-based; details: Erythrocyte
Procedure, shortened: (§1)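 Aβ1-42 (stock in 1% ammonium hydroxide; final 10 μM) plus human erythrocyte AChE. Incubated 48 h at 37 °C with or without compound (5, 10, 20 μM; DMSO stock diluted in PBS pH 7.4). Then diluted in 50 mM glycine-NaOH pH 8.0 containing 5 μM thioflavin T. Fluorescence normalised to control; three separate experiments.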

[3] = target: Amyloid-beta precursor protein (Homo sapiens) (UniProt P05067); assay: Inhibition of self-induced amyloid beta (1 to 42) (unknown origin) aggregation assessed as reduced particle size at 10 uM measured after 48 hrs by Dynamic light scattering analysis
Sequence of Amyloid-beta precursor protein (Homo sapiens) (P05067 whole entry): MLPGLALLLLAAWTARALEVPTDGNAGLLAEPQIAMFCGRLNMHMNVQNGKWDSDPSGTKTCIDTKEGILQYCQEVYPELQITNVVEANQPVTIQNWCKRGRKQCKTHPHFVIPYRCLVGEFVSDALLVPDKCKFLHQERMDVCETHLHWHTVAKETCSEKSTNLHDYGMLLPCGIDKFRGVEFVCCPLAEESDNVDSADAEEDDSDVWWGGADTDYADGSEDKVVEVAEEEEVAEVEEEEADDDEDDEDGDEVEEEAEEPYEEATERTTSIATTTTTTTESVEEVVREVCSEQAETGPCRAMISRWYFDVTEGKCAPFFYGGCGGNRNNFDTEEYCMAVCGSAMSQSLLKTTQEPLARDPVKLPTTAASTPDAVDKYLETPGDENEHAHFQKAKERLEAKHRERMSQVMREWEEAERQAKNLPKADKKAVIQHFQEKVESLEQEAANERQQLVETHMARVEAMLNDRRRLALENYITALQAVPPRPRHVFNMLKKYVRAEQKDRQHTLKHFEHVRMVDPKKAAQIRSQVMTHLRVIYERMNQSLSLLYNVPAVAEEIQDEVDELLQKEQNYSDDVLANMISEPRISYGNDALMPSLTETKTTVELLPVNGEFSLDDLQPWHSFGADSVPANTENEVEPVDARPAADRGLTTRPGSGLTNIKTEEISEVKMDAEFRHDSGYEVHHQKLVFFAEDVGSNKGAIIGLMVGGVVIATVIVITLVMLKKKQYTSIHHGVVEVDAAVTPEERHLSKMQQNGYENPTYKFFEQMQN
Procedure, shortened: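 Aβ1-42 stock (100 μM) in PBS pH 7.4, […], incubated with compound (10 μM) in the dark at 37 °C for 48 h. Particle size distribution then measured by dynamic light scattering.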

[4] = target: Acetylcholinesterase (Homo sapiens) (UniProt P22303); assay: Non-competitive inhibition of AChE in human erythrocytes assessed as ratio of Vmax to Km at 25 nM measured at 2 mins interval for 10 mins by Lineweaver-Burk plot analysis; format: cell-based; details: Erythrocyte
Procedure, shortened: (§2)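 Human AChE kinetics in the Ellman DTNB assay. Inhibitor at 25, 50 and 100 nM, each with six ATCI concentrations, against an inhibitor-free series. Activity read every 2 min over 10 min. Km and Vmax from Michaelis–Menten non-linear regression; mechanism from Lineweaver–Burk plots; Ki from Dixon plot over four inhibitor concentrations and from slope/intercept replots. Triplicate.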

[5] = target: Acetylcholinesterase (Homo sapiens) (UniProt P22303); assay: Non-competitive inhibition of AChE in human erythrocytes assessed as decrease in Vmax with constant Km measured at 2 mins interval for 10 mins by Lineweaver-Burk plot analysis; format: cell-based; details: Erythrocyte; procedure, shortened: as §2
[6] = target: Acetylcholinesterase (Homo sapiens) (UniProt P22303); assay: Non-competitive inhibition of AChE in human erythrocytes assessed as ratio of Vmax to Km at 50 nM measured at 2 mins interval for 10 mins by Lineweaver-Burk plot analysis; format: cell-based; details: Erythrocyte; procedure, shortened: as §2
[7] = target: Amyloid-beta precursor protein (Homo sapiens) (UniProt P05067); assay: Inhibition of amyloid beta (1 to 42) (unknown origin) aggregation at 22 uM measured after 24 hrs by Transmission electron microscopy method
Procedure, shortened: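 Aβ1-42 (44 μM) co-incubated with compound (22 μM) at 37 °C for 24 h. 10 μL aliquots placed on carbon-coated copper grids, stained with 1% uranyl acetate, blotted and dried 15 min at room temperature. Fibril morphology imaged by […]TEM. Controls were Aβ1-42 alone at 37 °C for 24 h and Aβ1-42 alone at 0 h.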

[8] = target: Acetylcholinesterase (Homo sapiens) (UniProt P22303); assay: Non-competitive inhibition of AChE in human erythrocytes assessed as ratio of Vmax to Km at 100 nM measured at 2 mins interval for 10 mins by Lineweaver-Burk plot analysis; format: cell-based; details: Erythrocyte; procedure, shortened: as §2
[9] = target: Acetylcholinesterase (Homo sapiens) (UniProt P22303); assay: Inhibition of AChE in human erythrocytes assessed as inhibition of AChE-induced amyloid beta(1 to 42) aggregation at Abeta42:compound concentration ratio of 10:10 measured after 48 hrs by thioflavin-T assay; format: cell-based; details: Erythrocyte; procedure, shortened: as §1
MC65 = assay: Neuroprotective activity in human MC65 cells cultured in TC-deficient medium assessed as inhibition of TC-deficiency induced oxidative stress by measuring increase in cell viability at 1 to 80 uM measured after 12 hrs by MTT assay; format: functional, cell-based; details: dose 1-80 µM
Procedure, shortened: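 MC65 cells grown in MEM, PBS-washed and resuspended in MEM, then seeded at 5×10⁴ cells/well with or without TC. Compounds (80–1 μM) added to TC-free wells and incubated 12 h at 37 °C. MTT (5 mg/ml) added for a further 4 h; formazan dissolved in DMSO:H₂O 1:1 and read at 570 nm. Viability expressed as % of +TC control. Triplicate wells, three runs.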

| SMILES | Ratio IC50 (Homo sapiens) | also measured |
| --- | --- | --- |
| CCOC(=O)c1c(C)nc(N2CCN(S(=O)(=O)c3ccc(N)cc3)CC2)nc1-c1ccc(OC)cc1 | 0.33 |  |
| CCOC(=O)c1c(C)nc(N2CCN(S(=O)(=O)c3ccc(N)c(OC)c3)CC2)nc1-c1ccccc1 | 0.29 |  |
| CCOC(=O)c1c(C)nc(N2CCN(S(=O)(=O)c3ccc(NC(C)=O)cc3)CC2)nc1-c1ccc(OC)c(OC)c1 | 0.35 |  |
| CCOC(=O)c1c(C)nc(N2CCN(S(=O)(=O)c3ccc(NC(C)=O)c(Cl)c3)CC2)nc1-c1ccc(OC)c(OC)c1 | 0.23 | inhibition [1]: Active; inhibition [2]: 51.3%; inhibition [3]: Active; Vmax/Km [4]: 0.094; inhibition [5]: Active; Vmax/Km [6]: 0.076; inhibition [7]: Active; Vmax/Km [8]: 0.056; inhibition [9]: 35.5% |
| CCOC(=O)c1c(C)nc(N2CCN(S(=O)(=O)c3ccc(NC(C)=O)c(F)c3)CC2)nc1-c1ccc(OC)c(OC)c1 | 0.41 |  |
| CCOC(=O)c1c(C)nc(N2CCN(S(=O)(=O)c3ccc(N)c(Cl)c3)CC2)nc1-c1ccccc1 | 0.57 |  |
| CCOC(=O)c1c(C)nc(N2CCN(S(=O)(=O)c3ccc(N)c(Cl)c3)CC2)nc1-c1ccc(OC)cc1 | 0.43 |  |
| CCOC(=O)c1c(C)nc(N2CCN(S(=O)(=O)c3ccc(N)cc3)CC2)nc1-c1ccc(OC)c(OC)c1 | 0.31 |  |
| CCOC(=O)c1c(C)nc(N2CCN(S(=O)(=O)c3ccc(NC(C)=O)c(F)c3)CC2)nc1-c1ccc(OC)cc1 | 0.42 |  |
| CCOC(=O)c1c(C)nc(N2CCN(S(=O)(=O)c3ccc(NC(C)=O)c(Cl)c3)CC2)nc1-c1ccccc1 | 0.61 |  |
| CCOC(=O)c1c(C)nc(N2CCN(S(=O)(=O)c3ccc(NC(C)=O)cc3)CC2)nc1-c1ccc(OC)cc1 | 0.42 |  |
| CCOC(=O)c1c(C)nc(N2CCN(S(=O)(=O)c3ccc(N)c(OC)c3)CC2)nc1-c1ccc(OC)c(OC)c1 | 0.4 |  |
| CCOC(=O)c1c(C)nc(N2CCN(S(=O)(=O)c3ccc(N)c(F)c3)CC2)nc1-c1ccc(OC)cc1 | 0.64 |  |
| CCOC(=O)c1c(C)nc(N2CCN(S(=O)(=O)c3ccc(N)c(OC)c3)CC2)nc1-c1ccc(OC)cc1 | 0.36 |  |
| CCOC(=O)c1c(C)nc(N2CCN(S(=O)(=O)c3ccc(NC(C)=O)cc3)CC2)nc1-c1ccccc1 | 0.54 |  |
| CCOC(=O)c1c(C)nc(N2CCN(S(=O)(=O)c3ccc(NC(C)=O)c(OC)c3)CC2)nc1-c1ccccc1 | 0.42 |  |
| CCOC(=O)c1c(C)nc(N2CCN(S(=O)(=O)c3ccc(NC(C)=O)c(OC)c3)CC2)nc1-c1ccc(OC)cc1 | 0.4 |  |
| CCOC(=O)c1c(C)nc(N2CCN(S(=O)(=O)c3ccc(N)c(Cl)c3)CC2)nc1-c1ccc(OC)c(OC)c1 | 0.28 | inhibition [1]: Active; inhibition [2]: 35.3%; inhibition [3]: Active; Activity (MC65): Active; inhibition [7]: Active; inhibition [9]: 22.2% |
| CCOC(=O)c1c(C)nc(N2CCN(S(=O)(=O)c3ccc(NC(C)=O)c(Cl)c3)CC2)nc1-c1ccc(OC)cc1 | 0.4 |  |
| CCOC(=O)c1c(C)nc(N2CCN(S(=O)(=O)c3ccc(N)c(F)c3)CC2)nc1-c1ccc(OC)c(OC)c1 | 0.37 |  |
| CCOC(=O)c1c(C)nc(N2CCN(S(=O)(=O)c3ccc(NC(C)=O)c(OC)c3)CC2)nc1-c1ccc(OC)c(OC)c1 | 0.38 |  |
| CCOC(=O)c1c(C)nc(N2CCN(S(=O)(=O)c3ccc(NC(C)=O)c(F)c3)CC2)nc1-c1ccccc1 | 0.35 |  |
